Results taken from ChEMBL document CHEMBL5108071, “Potent and Specific Activators for Mitochondrial Sirtuins Sirt3 and Sirt5” (J Med Chem, 2022).
Calls of active or inactive are those of the source. The calls are words filed in the database; no cut-off is given here.

How the values were obtained:
[1] = molecular target: NAD-dependent protein deacylase sirtuin-5, mitochondrial (Homo sapiens) (UniProt Q9NXA8); assay: Activation of N-terminal his-tagged human SIRT5 (34 to 302 residues) expressed in Escherichia coli assessed as fold activation at 10 to 100 uM using CPS1-succ537 as substrate in presence of NAD+; conditions: filed as activator, dose 10-100 µM
Summary of the method: (§1)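 Coupled enzymatic deacylation assay (nicotinamidase/GDH-coupled, continuous): 1.5 μM recombinant Sirtuin (expressed in E. coli, Ni-NTA purified, tag removed, size-exclusion purified) with 50 μM substrate peptide and 100 μM NAD+, without or with 10 μM or 100 μM 1,4-DHP, 5% final DMSO. Activity expressed relative to no-compound control.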
Target sequence in this assay (Q9NXA8 37-310 limits assumed): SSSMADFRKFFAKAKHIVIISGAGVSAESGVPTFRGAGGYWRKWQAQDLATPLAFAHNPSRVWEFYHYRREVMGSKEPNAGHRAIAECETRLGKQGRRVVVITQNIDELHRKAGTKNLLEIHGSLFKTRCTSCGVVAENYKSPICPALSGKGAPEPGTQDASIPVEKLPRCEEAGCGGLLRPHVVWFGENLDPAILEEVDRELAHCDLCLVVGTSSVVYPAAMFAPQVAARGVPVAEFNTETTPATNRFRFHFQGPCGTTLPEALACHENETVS

[2] = molecular target: T1, NAD-dependent protein deacetylase sirtuin-2 (Homo sapiens) (UniProt Q8IXJ6); assay: Activation of N-terminal SUMO-tagged human SIRT2 (43 to 356 residues) expressed in Escherichia coli assessed as deacetylation of substrate by measuring fold activation at 100 uM using acetylated alpha tubulin-K2 as substrate in presence of NAD+; conditions: filed as activator; summary of the method: as §1
T1 sequence (whole entry): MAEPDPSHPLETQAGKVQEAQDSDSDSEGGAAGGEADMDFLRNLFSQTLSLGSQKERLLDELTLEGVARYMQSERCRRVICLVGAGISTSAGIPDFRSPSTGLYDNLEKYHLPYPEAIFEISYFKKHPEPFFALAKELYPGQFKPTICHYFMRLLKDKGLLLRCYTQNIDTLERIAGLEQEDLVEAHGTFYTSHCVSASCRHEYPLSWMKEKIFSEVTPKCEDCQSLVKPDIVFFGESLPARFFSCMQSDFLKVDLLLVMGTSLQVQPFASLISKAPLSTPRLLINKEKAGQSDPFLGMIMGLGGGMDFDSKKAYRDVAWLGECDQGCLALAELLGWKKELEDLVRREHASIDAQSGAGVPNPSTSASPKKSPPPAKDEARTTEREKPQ

[3] = molecular target: T2, NAD-dependent protein deacetylase sirtuin-1 (Homo sapiens) (UniProt Q96EB6); assay: Activation of N-terminal his-tagged human SIRT1 expressed in Escherichia coli assessed as fold activation at 100 uM using p53-acK381 as substrate in presence of NAD+; conditions: filed as activator; summary of the method: as §1
T2 sequence (whole entry): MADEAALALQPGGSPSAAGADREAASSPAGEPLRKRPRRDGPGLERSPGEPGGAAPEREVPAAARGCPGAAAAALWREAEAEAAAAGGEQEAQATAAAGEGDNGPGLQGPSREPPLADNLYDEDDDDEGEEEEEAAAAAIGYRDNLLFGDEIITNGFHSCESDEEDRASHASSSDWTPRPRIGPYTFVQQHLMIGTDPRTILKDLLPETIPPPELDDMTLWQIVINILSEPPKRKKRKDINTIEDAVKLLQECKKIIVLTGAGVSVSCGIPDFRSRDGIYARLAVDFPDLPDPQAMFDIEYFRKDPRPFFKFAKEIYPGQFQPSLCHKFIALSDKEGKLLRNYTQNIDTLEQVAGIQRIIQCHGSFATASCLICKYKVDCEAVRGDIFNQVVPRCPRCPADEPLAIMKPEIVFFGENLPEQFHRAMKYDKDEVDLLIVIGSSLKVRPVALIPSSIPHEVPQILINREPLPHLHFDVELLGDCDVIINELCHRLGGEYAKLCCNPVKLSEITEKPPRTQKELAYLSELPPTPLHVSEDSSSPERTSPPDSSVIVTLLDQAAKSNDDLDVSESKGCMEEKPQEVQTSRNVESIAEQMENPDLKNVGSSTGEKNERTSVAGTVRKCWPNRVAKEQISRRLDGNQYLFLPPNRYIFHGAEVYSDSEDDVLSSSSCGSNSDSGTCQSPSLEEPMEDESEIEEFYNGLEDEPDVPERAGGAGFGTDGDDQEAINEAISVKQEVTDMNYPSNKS

[4] = molecular target: T3, NAD-dependent protein deacetylase sirtuin-3, mitochondrial (Homo sapiens) (UniProt Q9NTG7); assay: Activation of N-terminal his-tagged human SIRT3 (114 to 380 residues) expressed in Escherichia coli using ACS2-acK642 as substrate in presence of NAD+; conditions: filed as activator
T3 sequence (whole entry): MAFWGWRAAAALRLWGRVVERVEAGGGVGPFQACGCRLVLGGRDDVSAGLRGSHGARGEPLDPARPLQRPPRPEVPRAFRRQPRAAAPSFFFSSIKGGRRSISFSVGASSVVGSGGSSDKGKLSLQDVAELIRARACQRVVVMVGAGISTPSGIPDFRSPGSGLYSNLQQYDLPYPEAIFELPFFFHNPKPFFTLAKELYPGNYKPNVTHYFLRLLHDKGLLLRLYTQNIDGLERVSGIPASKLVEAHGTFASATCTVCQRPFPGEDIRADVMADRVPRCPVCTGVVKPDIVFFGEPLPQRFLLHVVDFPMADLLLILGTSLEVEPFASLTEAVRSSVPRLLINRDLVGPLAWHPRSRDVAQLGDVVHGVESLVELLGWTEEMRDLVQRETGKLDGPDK
Summary of the method: (§2)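 Coupled continuous enzymatic assay (nicotinamidase/GDH-linked): 1.5 µM purified Sirt3 with 50 µM ACS2-acK642 peptide and 100 µM NAD+, compound at 10 µM, 100 µM or titrated, 5% DMSO final; fold deacetylation versus no-compound control.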

[5] = molecular target: T3, NAD-dependent protein deacetylase sirtuin-3, mitochondrial (Homo sapiens); assay: Activation of N-terminal his-tagged human SIRT3 (114 to 380 residues) expressed in Escherichia coli assessed as fold activation at 10 to 100 uM using ACS2-acK642 as substrate in presence of NAD+; conditions: filed as activator, dose 10-100 µM; summary of the method: as §2
[6] = molecular target: T3, NAD-dependent protein deacetylase sirtuin-3, mitochondrial (Homo sapiens); assay: Activation of N-terminal his-tagged human SIRT3 (114 to 380 residues) expressed in Escherichia coli at 100 uM using ACS2-acK642 as substrate in presence of NAD+ by Mass spectrometry assay relative to control; conditions: filed as activator
Summary of the method: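 Mass-spectrometric deacetylation assay using coupled-assay components (1.5 µM Sirt3, 50 µM peptide, 100 µM NAD+, compound 100 µM) in 50 mM Na-phosphate pH 7.8 plus 0.05 µg/µL PNCA to remove nicotinamide; product and substrate peptides quantified.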

[7] = molecular target: NAD-dependent protein deacylase sirtuin-5, mitochondrial (Homo sapiens) (UniProt Q9NXA8); assay: Activation of N-terminal his-tagged human SIRT5 (34 to 302 residues) expressed in Escherichia coli assessed as fold activation at more than 200 uM using CPS1-succ537 as substrate in presence of NAD+; conditions: filed as activator
Summary of the method: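 Sirt5 desuccinylation measured by coupled enzymatic assay: 1.5 µM enzyme, 50 µM CPS1-succK537 peptide, 100 µM NAD+, 5% DMSO final; compound titrated; fold activation relative to untreated reaction.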
Target sequence in this assay (Q9NXA8 37-310 limits assumed): as the sequence (Q9NXA8 37-310 limits assumed) above

[8] = molecular target: T1, NAD-dependent protein deacetylase sirtuin-2 (Homo sapiens); assay: Activation of N-terminal SUMO-tagged human SIRT2 (43 to 356 residues) expressed in Escherichia coli assessed as deacetylation of substrate at 100 uM using acetylated alpha tubulin-K2 as substrate in presence of NAD+; conditions: filed as activator; summary of the method: as §1
[9] = molecular target: T3, NAD-dependent protein deacetylase sirtuin-3, mitochondrial (Homo sapiens); assay: Activation of SIRT3 in human MDA-MB-231 cells assessed as increase in GDH activity at 50 uM incubated for 4 hrs […]; format: cell-based; conditions: filed as activator
Summary of the method: (§3)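 MDA-MB-231 cells given 50 µM compound for 4 h, or 4 h then re-dosed for a further 4 h; 10^6 cells lysed, supernatant mixed with glutamate/developer mix, 3 min at 37 °C, absorbance 450 nm, buffer blank subtracted; means ± SD, Student's t-test.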

[10] = molecular target: NAD-dependent protein deacylase sirtuin-5, mitochondrial (Homo sapiens) (UniProt Q9NXA8); assay: Activation of N-terminal his-tagged human SIRT5 (34 to 302 residues) expressed in Escherichia coli assessed as desuccinylation of substrate at 100 uM using CPS1-succ537 as substrate in presence of NAD+ by Mass spectrometry analysis; conditions: filed as activator
Summary of the method: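 MS-based desuccinylation assay: same components as coupled assay (1.5 μM Sirt5, 50 μM CPS1-succK537 peptide, 100 μM NAD+, 5% DMSO) but in 50 mM Na-phosphate pH 7.8 with 0.05 μg/μL PNCA to remove nicotinamide; compound at 100 μM; product and substrate peptides quantified by mass spectrometry.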
Target sequence in this assay (Q9NXA8 37-310 limits assumed): as the sequence (Q9NXA8 37-310 limits assumed) above

[11] = molecular target: NAD-dependent protein deacylase sirtuin-5, mitochondrial (Homo sapiens) (UniProt Q9NXA8); assay: Activation of human recombinant SIRT5 assessed as decrease in PDHA1-succinylation at 100 uM by Western blot analysis; conditions: filed as activator
Target sequence in this assay (Q9NXA8 whole entry, looked up, the tested form may be a part): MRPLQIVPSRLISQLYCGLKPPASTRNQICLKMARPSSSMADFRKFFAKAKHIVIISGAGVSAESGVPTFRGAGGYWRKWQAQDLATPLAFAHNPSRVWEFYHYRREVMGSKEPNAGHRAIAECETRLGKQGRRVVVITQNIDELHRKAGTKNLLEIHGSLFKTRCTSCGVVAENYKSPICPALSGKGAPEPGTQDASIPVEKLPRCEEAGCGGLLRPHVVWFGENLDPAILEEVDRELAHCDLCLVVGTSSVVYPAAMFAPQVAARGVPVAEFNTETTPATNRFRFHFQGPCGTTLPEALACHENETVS

[12] = molecular target: NAD-dependent protein deacylase sirtuin-5, mitochondrial (Homo sapiens) (UniProt Q9NXA8); assay: Activation of SIRT5 in human MDA-MB-231 cells assessed as decrease in GLS activity at 50 uM using TMP substrate incubated for 4 to 24 hrs; conditions: filed as activator, time 4-24 hrs
Target sequence in this assay (Q9NXA8 whole entry, looked up, the tested form may be a part): as above

[13] = molecular target: NAD-dependent protein deacylase sirtuin-5, mitochondrial (Homo sapiens) (UniProt Q9NXA8); assay: Activation of SIRT5 in human S2-013 cells assessed as decrease in GOT1 acetylation at 20 uM incubated for 24 hrs by Western blot analysis; conditions: filed as activator
Target sequence in this assay (Q9NXA8 whole entry, looked up, the tested form may be a part): as above

[14] = molecular target: NAD-dependent protein deacylase sirtuin-5, mitochondrial (Homo sapiens) (UniProt Q9NXA8); assay: Activation of SIRT5 in human CAPAN-1 cells assessed as decrease in GOT1 acetylation at 20 uM incubated for 24 hrs by Western blot analysis; conditions: filed as activator
Target sequence in this assay (Q9NXA8 whole entry, looked up, the tested form may be a part): as above

[15] = molecular target: T2, NAD-dependent protein deacetylase sirtuin-1 (Homo sapiens); assay: Activation of N-terminal his-tagged human SIRT1 expressed in Escherichia coli assessed as fold activation at 10 to 100 uM using p53-acK381 as substrate in presence of NAD+; conditions: filed as activator, dose 10-100 µM; summary of the method: as §1
[16] = molecular target: T4, NAD-dependent protein deacetylase sirtuin-3 (Mus musculus) (UniProt Q8R104); assay: Activation of SIRT3 in mouse MEF cells assessed as fold increase in mitochondrial mass at 25 uM incubated for 24 hrs by MT-DR staining based FACS assay; format: cell-based; conditions: filed as activator
T4 sequence (whole entry): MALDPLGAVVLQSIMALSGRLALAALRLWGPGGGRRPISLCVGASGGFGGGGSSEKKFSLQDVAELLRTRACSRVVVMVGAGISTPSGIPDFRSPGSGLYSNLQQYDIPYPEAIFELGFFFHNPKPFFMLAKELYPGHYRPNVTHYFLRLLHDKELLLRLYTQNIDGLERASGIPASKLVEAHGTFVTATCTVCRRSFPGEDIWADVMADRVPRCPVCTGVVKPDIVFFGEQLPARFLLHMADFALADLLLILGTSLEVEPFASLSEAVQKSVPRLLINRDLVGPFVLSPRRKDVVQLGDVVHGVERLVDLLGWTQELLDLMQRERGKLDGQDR
Summary of the method: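 Wild-type and Sirt3 knock-out MEFs exposed to 25 µM compound for 24 h, then stained with 10 nM MitoTracker Deep Red for 30 min at 37 °C; mitochondrial mass by FACS; mean ± SD, n = 2.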

[17] = molecular target: T3, NAD-dependent protein deacetylase sirtuin-3, mitochondrial (Homo sapiens); assay: Activation of N-terminal his-tagged human SIRT3 (114 to 380 residues) expressed in Escherichia coli assessed as fold activation at 100 uM using ACS2-acK642 as substrate in presence of NAD+; conditions: filed as activator; summary of the method: as §2
[18] = molecular target: T3, NAD-dependent protein deacetylase sirtuin-3, mitochondrial (Homo sapiens); assay: Activation of SIRT3 in human MDA-MB-231 cells assessed as increase in FdL deacetylation activity at 50 to 100 uM incubated for 3 hrs; format: cell-based; conditions: filed as activator, dose 50-100 µM
Summary of the method: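 MDA-MB-231 cells (RPMI 1640, 10% FBS, 37 °C, 5% CO2) treated 3 h at 50 or 100 µM; 40 µg mitochondrial extract incubated with Fluor de Lys substrate 40 min 37 °C, then developer 10 min; fluorescence ex 360/em 460 nm, buffer background subtracted.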

[19] = molecular target: T3, NAD-dependent protein deacetylase sirtuin-3, mitochondrial (Homo sapiens); assay: Activation of STAT3 protein level in human MDA-MB-231 cells assessed as STAT3 protein expression incubated for 24 hrs by Western blotting; format: cell-based; conditions: filed as activator
[20] = molecular target: T3, NAD-dependent protein deacetylase sirtuin-3, mitochondrial (Homo sapiens); assay: Activation of SIRT3 in human MDA-MB-231 cells assessed as increase in GDH activity at 50 uM incubated for 8 hrs […]; format: cell-based; conditions: filed as activator; summary of the method: as §3
[21] = molecular target: T3, NAD-dependent protein deacetylase sirtuin-3, mitochondrial (Homo sapiens); assay: Activation of SIRT3 in human MDA-MB-231 cells assessed as decrease in MnSOD-Lys68 acetylation level at 50 uM incubated for 16 hrs by Western blot analysis assay; format: cell-based; conditions: filed as activator
Summary of the method: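 MDA-MB-231 cells (wild-type and Sirt3-knockdown) treated with 50 µM; 50 µg whole-cell lysate protein run on SDS-PAGE, blotted to PVDF, probed with anti-MnSOD-acK68 and anti-MnSOD, ECL detection; each blot done in triplicate.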

## CCOC(=O)C1=CN(C(=O)c2cc(OC)c(OC)c(OC)c2)C=C(C(=O)OCC)C1c1cccc(N)c1
[1]
  fold change (FC): 3
[2]
  fold change (FC): 2.5
[3]
  fold change (FC): 4

## CCOC(=O)C1=CN(C(=O)c2cc(OC)c(OC)c(OC)c2)C=C(C(=O)OCC)C1c1ccccc1
[4]
  Activity: Active
[5]
  fold change (FC): 5
[6]
  Activity: 400%
[7]
  fold change (FC): 5
[8]
  Activity: Active
[9]
  Activity: Active

## CCOC(=O)C1=CN(C(=O)c2ccccc2)C=C(C(=O)OCC)C1c1ccsc1
[1]
  fold change (FC): 3
[10]
  Activity: Active
[11]
  Activity: Active
[12]
  Activity: Active
[13]
  Activity: Active
[14]
  Activity: Active

## CCOC(=O)C1=CN(Cc2ccccc2)C=C(C(=O)OCC)C1c1cnc2ccccc2c1
[15]
  fold change (FC): 1.5
[16]
  Activity: Active

## CCOC(=O)C1=CN(C(=O)c2ccccc2)C=C(C(=O)OCC)C1c1ccccc1
[17]
  fold change (FC): 3.5
[15]
  fold change (FC): 1.5
[6]
  Activity: 300%
[18]
  Activity: Active
[19]
  Activity: Active
[20]
  Activity: Active
[21]
  Activity: Active
